Activity calls are given as the source filed them. The rule behind the calls is not given here.
Key:
[1] = system: Rattus norvegicus; assay: Anticonvulsant activity in albino Sprague-Dawley rat assessed as protection against maximal electroshock-induced seizures at 30 mg/kg, po measured after 0.25 hr; type: functional
Procedure, shortened: (§1)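 Male Sprague-Dawley rats, four per group, dosed p.o. at 30 mg/kg in 0.5% methylcellulose/water suspension; MES test at 0.25, 0.5, 1, 2 and 4 h, motor impairment examined in parallel; number of rats out of four protected.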

[2] = system: Mus musculus; assay: Toxicity in albino CF1 mouse assessed as myoclonic jerks at 300 mg/kg, ip measured after 0.5 hr by rotorod test; type: organism-based; design: dose 300 mg/kg, route intraperitoneal; settings: in vivo
[3] = Neurotoxicity in po dosed albino Sprague-Dawley rat assessed as minimum motor impairment by rotorod test; type: toxicity, organism-based; settings: in vivo
[4] = system: Rattus norvegicus; assay: Anticonvulsant activity against […] subcutaneous pentylenetetrazole-induced convulsion in po dosed albino Sprague-Dawley rat assessed as time to peak effect; type: functional
[5] = system: Mus musculus; assay: Anticonvulsant activity against 6 Hz psychomotor seizure in ip dosed albino CF1 mouse assessed as time to peak effect by minimal clonic seizure test; type: functional
[6] = system: Rattus norvegicus; assay: Anticonvulsant activity in albino Sprague-Dawley rat assessed as protection against maximal electroshock-induced seizures at 30 mg/kg, po measured after 1 hr; type: functional; procedure, shortened: as §1
[7] = system: Mus musculus; assay: Anticonvulsant activity in albino CF1 mouse assessed as protection against subcutaneous pentylenetetrazole-induced convulsion at 300 mg/kg, ip measured after 0.5 hrs; type: functional, organism-based; design: dose 300 mg/kg
Procedure, shortened: (§2)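 Male CF-1 mice given ip suspension in 0.5% methylcellulose/water at 30, 100 and 300 mg/kg; MES, scPTZ (pentylenetetrazole 85 mg/kg sc, CD97 dose for clonic seizures ≥5 s) and rotarod (inability to hold balance 1 min in each of three trials) assessed at 0.5 and 4 h; value is minimum dose active in half or more animals.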

[8] = system: Rattus norvegicus; assay: Protection index, ratio of TD50 for neurotoxicity in po dosed albino Sprague-Dawley rat by rotorod test to ED50 for anticonvulsant activity in po dosed albino Sprague-Dawley rat by scPTZ test; type: functional
Procedure, shortened: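 Male Sprague-Dawley rats, compound suspended in 0.5% methylcellulose/water and given orally; tested at the time of peak effect. scPTZ: 70 mg/kg pentylenetetrazole sc; the end-point is clonic seizures lasting at least 5 s. Rotarod: motor impairment is failure to keep balance for 1 min in each of three trials. Groups of at least eight rats received several doses until at least three points fell within 10–90% effect. ED50, TD50 and 95% confidence intervals were derived by regression; PI = TD50/ED50.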

[9] = system: Mus musculus; assay: Neurotoxicity in ip dosed albino CF1 mouse assessed as minimum motor impairment in half or more animals measured after 0.5 hrs by rotorod test; type: toxicity, organism-based; settings: in vivo; procedure, shortened: as §2
[10] = system: Mus musculus; assay: Neurotoxicity in albino CF1 mouse assessed as minimum motor impairment at 300 mg/kg, ip measured after 4 hrs by rotorod test; type: toxicity, organism-based; design: dose 300 mg/kg, route intraperitoneal; settings: in vivo; procedure, shortened: as §2
[11] = system: Mus musculus; assay: Anticonvulsant activity in albino CF1 mouse assessed as assessed as protection against 6 Hz psychomotor seizure at 75 mg/kg, ip after 2 hrs by minimal clonic seizure test; type: functional; settings: route intraperitoneal
Procedure, shortened: (§3)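 Male CF-1 mice, groups of four, dosed ip in 0.5% methylcellulose/water suspension, then challenged by 6-Hz corneal stimulation at 32 mA (0.2 ms pulses, 3 s, constant current) at 0.25, 0.5, 1, 2 or 4 h; count of mice out of four protected from stunned posture/clonic seizure.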

[12] = system: Rattus norvegicus; assay: Neurotoxicity in po dosed albino Sprague-Dawley rat assessed as time to peak effect by rotorod test; type: toxicity, organism-based; settings: in vivo
[13] = system: Mus musculus; assay: Protection index, ratio of TD50 for neurotoxicity in ip dosed albino CF1 mouse by rotorod test to ED50 for anticonvulsant activity in ip dosed albino CF1 mouse by 6 Hz psychomotor seizure test; type: functional
[14] = system: Mus musculus; assay: Anticonvulsant activity in albino CF1 mouse assessed as assessed as protection against 6 Hz psychomotor seizure at 75 mg/kg, ip after 0.25 hr by minimal clonic seizure test; type: functional; settings: route intraperitoneal; procedure, shortened: as §3
[15] = system: Rattus norvegicus; assay: Anticonvulsant activity in po dosed albino Sprague-Dawley rat assessed as protection against subcutaneous pentylenetetrazole-induced convulsion; type: functional
[16] = system: Mus musculus; assay: Anticonvulsant activity in ip dosed albino CF1 mouse assessed as protection against maximal electroshock-induced seizures in half or more animals measured after 0.5 hr; type: functional; settings: read-out: MED; procedure, shortened: as §2
[17] = system: Rattus norvegicus; assay: Protection index, ratio of TD50 for neurotoxicity in po dosed albino Sprague-Dawley rat by rotorod test to ED50 for anticonvulsant activity in po dosed albino Sprague-Dawley rat by MES test; type: functional
[18] = system: Mus musculus; assay: Anticonvulsant activity in albino CF1 mouse assessed as assessed as protection against 6 Hz psychomotor seizure at 75 mg/kg, ip after 0.5 hr by minimal clonic seizure test; type: functional; settings: route intraperitoneal; procedure, shortened: as §3
[19] = system: Rattus norvegicus; assay: Anticonvulsant activity in albino Sprague-Dawley rat assessed as protection against maximal electroshock-induced seizures at 30 mg/kg, po measured after 2 hrs; type: functional; procedure, shortened: as §1
[20] = system: Rattus norvegicus; assay: Anticonvulsant activity in albino Sprague-Dawley rat assessed as protection against maximal electroshock-induced seizures at 30 mg/kg, po measured after 0.5 hr; type: functional; procedure, shortened: as §1
[21] = Neurotoxicity in ip dosed albino CF1 mouse by rotorod test; type: toxicity, organism-based; settings: in vivo
[22] = system: Mus musculus; assay: Neurotoxicity in ip dosed albino CF1 mouse assessed as time to peak effect by rotorod test; type: toxicity, organism-based; settings: in vivo
[23] = system: Rattus norvegicus; assay: Anticonvulsant activity in po dosed albino Sprague-Dawley rat assessed as protection against maximal electroshock-induced seizures; type: functional
[24] = system: Mus musculus; assay: Anticonvulsant activity in ip dosed albino CF1 mouse assessed as protection against maximal electroshock-induced seizures in half or more animals measured after 4 hrs; type: functional; settings: read-out: MED; procedure, shortened: as §2
[25] = system: Mus musculus; assay: Anticonvulsant activity in albino CF1 mouse assessed as assessed as protection against 6 Hz psychomotor seizure at 75 mg/kg, ip after 4 hrs by minimal clonic seizure test; type: functional; settings: route intraperitoneal; procedure, shortened: as §3
[26] = system: Mus musculus; assay: Anticonvulsant activity against 6 Hz psychomotor seizure in ip dosed albino CF1 mouse by minimal clonic seizure test; type: functional
[27] = system: Rattus norvegicus; assay: Anticonvulsant activity against maximal electroshock-induced seizures in po dosed albino Sprague-Dawley rat assessed as time to peak effect; type: functional
[28] = system: Mus musculus; assay: Anticonvulsant activity in albino CF1 mouse assessed as assessed as protection against 6 Hz psychomotor seizure at 75 mg/kg, ip after 1 hr by minimal clonic seizure test; type: functional; settings: route intraperitoneal; procedure, shortened: as §3
[29] = system: Rattus norvegicus; assay: Anticonvulsant activity in albino Sprague-Dawley rat assessed as protection against maximal electroshock-induced seizures at 30 mg/kg, po measured after 4 hrs; type: functional; procedure, shortened: as §1
[30] = system: Mus musculus; assay: Anticonvulsant activity in albino CF1 mouse assessed as assessed as protection against 6 Hz psychomotor seizure at 50 mg/kg, ip after 0.25 hr by minimal clonic seizure test; type: functional; settings: route intraperitoneal; procedure, shortened: as §3
[31] = system: Mus musculus; assay: Anticonvulsant activity against […] psychomotor seizure in ip dosed albino CF1 mouse by minimal clonic seizure test; type: functional
[32] = system: Mus musculus; assay: Anticonvulsant activity in albino CF1 mouse assessed as assessed as protection against 6 Hz psychomotor seizure at 50 mg/kg, ip after 2 hrs by minimal clonic seizure test; type: functional; settings: route intraperitoneal; procedure, shortened: as §3
[33] = system: Mus musculus; assay: Anticonvulsant activity against […] psychomotor seizure in ip dosed albino CF1 mouse assessed as time to peak effect by minimal clonic seizure test; type: functional
[34] = system: Mus musculus; assay: Toxicity in albino CF1 mouse assessed as sedation at 100 mg/kg, ip measured after 4 hrs by rotorod test; type: organism-based; design: dose 100 mg/kg, route intraperitoneal; settings: in vivo
[35] = system: Mus musculus; assay: Anticonvulsant activity in albino CF1 mouse assessed as assessed as protection against 6 Hz psychomotor seizure at 100 mg/kg, ip after 1 hr by minimal clonic seizure test; type: functional; settings: route intraperitoneal; procedure, shortened: as §3
[36] = system: Mus musculus; assay: Neurotoxicity in ip dosed albino CF1 mouse assessed as minimum motor impairment in half or more animals measured after 4 hrs by rotorod test; type: toxicity, organism-based; settings: in vivo; procedure, shortened: as §2
[37] = system: Mus musculus; assay: Anticonvulsant activity in albino CF1 mouse assessed as assessed as protection against 6 Hz psychomotor seizure at 50 mg/kg, ip after 4 hrs by minimal clonic seizure test; type: functional; settings: route intraperitoneal; procedure, shortened: as §3
[38] = system: Mus musculus; assay: Anticonvulsant activity in albino CF1 mouse assessed as assessed as protection against 6 Hz psychomotor seizure at 100 mg/kg, ip after 4 hrs by minimal clonic seizure test; type: functional; settings: route intraperitoneal; procedure, shortened: as §3
[39] = system: Mus musculus; assay: Anticonvulsant activity in albino CF1 mouse assessed as assessed as protection against 6 Hz psychomotor seizure at 100 mg/kg, ip after 2 hrs by minimal clonic seizure test; type: functional; settings: route intraperitoneal; procedure, shortened: as §3
[40] = system: Mus musculus; assay: Anticonvulsant activity in ip dosed albino CF1 mouse assessed as protection against subcutaneous pentylenetetrazole-induced convulsion in half or more animals measured after 0.5 hr; type: functional; settings: albino CF1, 0.5 h, read-out: MED; procedure, shortened: as §2
[41] = system: Mus musculus; assay: Anticonvulsant activity in albino CF1 mouse assessed as assessed as protection against 6 Hz psychomotor seizure at 100 mg/kg, ip after 0.5 hr by minimal clonic seizure test; type: functional; settings: route intraperitoneal; procedure, shortened: as §3
[42] = system: Mus musculus; assay: Anticonvulsant activity in albino CF1 mouse assessed as assessed as protection against 6 Hz psychomotor seizure at 50 mg/kg, ip after 1 hr by minimal clonic seizure test; type: functional; settings: route intraperitoneal; procedure, shortened: as §3
[43] = system: Mus musculus; assay: Anticonvulsant activity in albino CF1 mouse assessed as assessed as protection against 6 Hz psychomotor seizure at 100 mg/kg, ip after 0.25 hr by minimal clonic seizure test; type: functional; settings: route intraperitoneal; procedure, shortened: as §3
[44] = system: Mus musculus; assay: Anticonvulsant activity in albino CF1 mouse assessed as assessed as protection against 6 Hz psychomotor seizure at 50 mg/kg, ip after 0.5 hr by minimal clonic seizure test; type: functional; settings: route intraperitoneal; procedure, shortened: as §3
[45] = system: Rattus norvegicus; assay: Anticonvulsant activity in albino rat assessed as protection against pilocarpine-induced status epilepticus at 100 mg/kg, ip measured 0.5 hrs post first stage 3 seizure; type: functional, organism-based; design: dose 100 mg/kg
Procedure, shortened: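 Male Sprague-Dawley rats (150–180 g) dosed ip, followed by challenge dose of pilocarpine; compound given relative to first stage III seizure (time zero or 0.5 h); outcome scored as protection or no protection, plus body-weight change 24 h after first stage III seizure.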

[46] = system: Mus musculus; assay: Anticonvulsant activity in ip dosed albino CF1 mouse assessed as protection against subcutaneous pentylenetetrazole-induced convulsion in half or more animals measured after 4 hrs; type: functional; settings: albino CF1, 4 h, read-out: MED; procedure, shortened: as §2

O=C1CC(c2ccccc2Cl)C(=O)N1CN1CCC(Cc2ccccc2)CC1 (racemic)
Activity [1]: 25% | MED [2]: 100 mg/kg | TD50 [3]: > 500 mg/kg | Time [4]: 1 h | Time [5]: 0.5 h | Activity [6]: 75% | Activity [7]: inactive | Ratio TD50/ED50 [8]: >4.68 | MED [9]: 300 mg/kg | Activity [10]: Non-toxic | Activity [11]: 25% | Time [12]: 1 h | Ratio TD50/ED50 [13]: 3.26 | Activity [14]: 0% | ED50 [15]: 107 mg/kg | minimal effective dose [16]: 300 mg/kg | Ratio TD50/ED50 [17]: >13.28 | Activity [18]: 75% | Activity [19]: 25% | Activity [20]: 75% | TD50 [21]: 275 mg/kg | Time [22]: 0.5 h | ED50 [23]: 37.6 mg/kg | minimal effective dose [24]: 100 mg/kg | Activity [25]: 0% | ED50 [26]: 84.6 mg/kg | Time [27]: 1 h | Activity [28]: 0% | Activity [29]: inactive

O=C1CC(c2ccccc2Cl)C(=O)N1CN1CCOCC1 (racemic)
Activity [30]: 100% | Activity [1]: inactive | ED50 [31]: 55.6 mg/kg | Time [5]: 0.25 h | Activity [6]: 25% | Activity [32]: 75% | Time [33]: 0.5 h | MED [34]: 300 mg/kg | Activity [35]: 100% | minimal effective dose [16]: 100 mg/kg | MED [36]: 300 mg/kg | Activity [37]: 0% | Activity [19]: inactive | Activity [38]: 100% | Activity [20]: 25% | Activity [39]: 100% | minimal effective dose [40]: 100 mg/kg | Time [22]: 0.25 h | Activity [41]: 100% | minimal effective dose [24]: 100 mg/kg | ED50 [26]: 31.1 mg/kg | Activity [42]: 75% | Activity [43]: 100% | Activity [29]: inactive | Activity [44]: 75% | Activity [45]: inactive | minimal effective dose [46]: 300 mg/kg
